Consider 20 molecules from ChEMBL document CHEMBL1158052, “Tripfordines A-C, sesquiterpene pyridine alkaloids from Tripterygium wilfordii, and structure anti-HIV activity relationships of Tripterygium alkaloids” (J Nat Prod, 2006).

Values after ≈ are worked out from the molar mass of the structure shown. Active and inactive are the calls of the source. The calls are words filed in the database; no cut-off is given here.

Data set [1] concerns Human immunodeficiency virus 1. In words: Antiviral activity against HIV1 infected human H9 lymphocytes assessed as suppression of viral replication. The class given is functional, organism-based. The method, boiled down:
(§1)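 EC50 is the sample concentration that suppresses HIV replication by 50%. Cytotoxic IC50 is the concentration toxic to 50% of mock-infected cells. Therapeutic index is IC50 divided by EC50.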

A short description of data set [2]: Therapeutic index, ratio of IC50 for human H9 lymphocytes to EC50 for HIV1. Particulars: HIV-1, read-out: Ratio IC50/EC50. A digest of the protocol: as §1
Another data set concerns PC-3. The data set is described as follows: Cytotoxicity against human PC-3 cells. Format: functional, cell-based.
The test system of another data set is LNCaP. In words: Cytotoxicity against human LNCAP cells. The class given is functional, cell-based.
The subject of another data set is A549. The data set is described as follows: Cytotoxicity against human A549 cells. The class given is functional, cell-based.
A short description of data set [3]: Cytotoxicity against human AR751 cells. Format: functional, cell-based.
The test system of another data set is H9. In words: Cytotoxicity against mock-infected human H9 lymphocytes. Format: cell-based. A digest of the protocol:
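Mock-infected cells, run alongside the HIV replication suppression assay, were exposed to test sample. IC50 was taken as the concentration toxic to 50% of the mock-infected cells.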

Another data set has as its system HCT-8. The data set is described as follows: Cytotoxicity against human HCT8 cells. The class given is functional, cell-based.
The test system of another data set is A-431. In words: Cytotoxicity against human A431 cells. The class given is functional, cell-based.

With `CC(=O)OC[C@]12[C@H](OC(C)=O)[C@H](OC(C)=O)[C@@H]3[C@@H](OC(=O)c4ccccc4)[C@@]14O[C@@]3(C)COC(=O)c1cccnc1C(C)C(C)C(=O)O[C@@H]([C@H](OC(C)=O)[C@@H]2OC(C)=O)[C@]4(C)O` (some centres undefined), in [1], the EC50 worked out at 0.9 µg/mL (≈ 1.04 µM).

Take `CC(=O)OC[C@]12[C@H](OC(C)=O)[C@H](OC(C)=O)[C@@H]3[C@@H](OC(=O)c4ccccc4)[C@@]14O[C@@]3(C)COC(=O)c1cccnc1C(C)C(C)C(=O)O[C@@H]([C@H](OC(=O)c1cccnc1)[C@@H]2OC(C)=O)[C@]4(C)O` (some centres undefined): the outcome in [1] was inactive.

In the case of `CC(=O)OC[C@]12[C@H](OC(C)=O)[C@H](OC(C)=O)[C@@H]3[C@@H](OC(C)=O)[C@@]14O[C@@]3(C)COC(=O)c1cccnc1CCC(C)C(=O)O[C@@H]([C@H](OC(=O)c1ccccc1)[C@@H]2OC(C)=O)[C@]4(C)O` (some centres undefined), in [1], the outcome was inactive.

`CC(=O)OC[C@]12[C@H](OC(C)=O)[C@H](OC(C)=O)[C@@H]3[C@@H](OC(C)=O)[C@@]14O[C@@]3(C)COC(=O)c1cccnc1CCC(C)C(=O)O[C@@H]([C@H](OC(=O)c1ccco1)[C@@H]2OC(C)=O)[C@]4(C)O` (some centres undefined): the outcome in [1] was inactive.

As to `CC(=O)O[C@@H]1[C@@H]2[C@@H](OC(C)=O)[C@@]34O[C@@]2(C)COC(=O)c2cnccc2C(C)C(C)C(=O)O[C@@H]([C@H](OC(C)=O)[C@H](OC(C)=O)[C@@]3(COC(=O)c2ccco2)[C@@H]1OC(C)=O)[C@]4(C)O` (some centres undefined), the outcome in data set [1] was inactive.

For the molecule `CC(=O)OC[C@]12[C@H](OC(C)=O)[C@H](OC(C)=O)[C@@H]3[C@@H](OC(C)=O)[C@@]14O[C@@]3(C)COC(=O)c1cccnc1C(C)C(C)C(=O)O[C@@H]([C@H](OC(C)=O)[C@@H]2OC(C)=O)[C@]4(C)O` (some centres undefined) [EUONYMINE], the EC50 in data set [1] worked out at 0.2 µg/mL (≈ 0.248 µM).

For `CC(=O)OC[C@]12[C@H](OC(C)=O)[C@H](OC(C)=O)[C@@H]3[C@@H](OC(C)=O)[C@@]14O[C@@]3(C)COC(=O)c1cccnc1C(C)C(C)C(=O)O[C@@H]([C@H](OC(=O)c1ccccc1)[C@@H]2OC(C)=O)[C@@]4(C)O` (some centres undefined) [FORRESTINE], the selectivity ratio in data set [2] was over 208.

For `CC(=O)O[C@@H]1[C@@H]2[C@@H](OC(C)=O)[C@@]34O[C@@]2(C)COC(=O)c2cnccc2C(C)C(C)(O)C(=O)O[C@@H]([C@H](OC(C)=O)[C@H](OC(C)=O)[C@@]3(COC(=O)c2ccco2)[C@@H]1OC(C)=O)[C@]4(C)O` (some centres undefined) [HYPOGLAUNINE A], in data set [2], the selectivity ratio is over 769.

For the molecule `CC(=O)OC[C@]12[C@H](OC(C)=O)[C@H](OC(C)=O)[C@@H]3[C@@H](OC(C)=O)[C@@]14O[C@@]3(C)COC(=O)c1cnccc1C(C)C(C)(O)C(=O)O[C@@H]([C@H](OC(=O)c1ccco1)[C@@H]2OC(C)=O)[C@]4(C)O` (some centres undefined) [HYPOGLAUNINE B], in [1], the EC50 came to 0.1 µg/mL (≈ 0.114 µM). Besides, the selectivity ratio in data set [2] was over 1000.

Regarding `CC(=O)OC[C@]12[C@H](OC(C)=O)[C@H](OC(C)=O)[C@@H]3[C@@H](OC(=O)c4ccco4)[C@@]14O[C@@]3(C)COC(=O)c1cccnc1C(C)C(C)C(=O)O[C@@H]([C@H](OC(C)=O)[C@@H]2OC(C)=O)[C@]4(C)O` (some centres undefined) [HYPONINE A], in data set [1], the EC50 was 1 µg/mL (≈ 1.17 µM).

On to `CC(=O)O[C@@H]1[C@H](OC(C)=O)[C@@]2(COC(=O)c3ccco3)[C@H](OC(C)=O)C(=O)[C@@H]3[C@@H](OC(C)=O)[C@@]24O[C@@]3(C)COC(=O)c2cccnc2C(C)C(C)C(=O)O[C@@H]1[C@]4(C)O` (some centres undefined) [HYPONINE B], for which the EC50 in data set [1] was determined as 0.1 µg/mL (≈ 0.123 µM). Besides, in data set [2], the selectivity ratio is over 1000.

As to `CC(=O)OC[C@]12[C@H](OC(C)=O)[C@H](OC(C)=O)[C@@H]3[C@@H](OC(C)=O)[C@@]14O[C@@]3(C)COC(=O)c1cccnc1C(C)C(C)C(=O)O[C@@H]([C@H](OC(=O)c1ccco1)[C@@H]2OC(C)=O)[C@]4(C)O` (some centres undefined) [HYPONINE F], the selectivity ratio in [2] is over 2.8.

Take `CC(=O)OC[C@]12[C@H](OC(C)=O)[C@H](OC(C)=O)[C@@H]3[C@@H](O)[C@@]14O[C@@]3(C)COC(=O)c1cccnc1C(C)C(C)C(=O)O[C@@H]([C@H](OC(C)=O)[C@@H]2OC(C)=O)[C@]4(C)O` (some centres undefined) [NEOEUONYMINE]: in [1], the EC50 was found to be 0.88 µg/mL (≈ 1.15 µM). Also, the selectivity ratio in data set [2] is over 113.

In the case of `CC(=O)OC[C@]12[C@H](OC(C)=O)[C@H](OC(C)=O)[C@@H]3[C@@H](OC(C)=O)[C@@]14O[C@@]3(C)COC(=O)c1cccnc1CCC(C)(O)C(=O)O[C@@H]([C@H](O)[C@@H]2OC(C)=O)[C@@]4(C)O` (some centres undefined) [TRIPFORDINE A], the 50% inhibitory concentration (IC50) is over 4 µg/mL in the data set on PC-3; over 4 µg/mL in the data set on LNCaP; over 4 µg/mL in the data set on A549; over 4 µg/mL in data set [3]; over 25 µg/mL in the data set on H9; over 4 µg/mL with HCT-8. In addition, in the data set on A-431, the IC50 is over 4 µg/mL. Further, the EC50 in data set [1] stood at 13.4 µg/mL (≈ 17.2 µM). Also, in [2], the selectivity ratio worked out at 1.9.

`CC(=O)OC[C@]12[C@H](OC(C)=O)[C@H](OC(C)=O)[C@@H]3[C@@H](O)[C@@]14O[C@@]3(C)COC(=O)c1cccnc1CCC(C)C(=O)O[C@@H]([C@H](OC(C)=O)[C@@H]2OC(C)=O)[C@@]4(C)O` (some centres undefined) [TRIPFORDINE B]: the half-maximal inhibitory concentration (IC50) in the data set on PC-3 is over 4 µg/mL; in the data set on LNCaP, over 4 µg/mL; in the data set with A549, over 4 µg/mL; in data set [3], over 4 µg/mL; with H9, over 25 µg/mL; in the data set on HCT-8 it was over 4 µg/mL. In addition, the IC50 in the data set on A-431 is over 4 µg/mL. The result in data set [1] was inactive.

Regarding `CC(=O)OC[C@]12[C@H](OC(C)=O)[C@H](OC(C)=O)[C@@H]3[C@@H](O)[C@@]14O[C@@]3(C)COC(=O)c1cnccc1C(C)C(C)C(=O)O[C@@H]([C@H](OC(C)=O)[C@@H]2OC(C)=O)[C@@]4(C)O` (some centres undefined) [TRIPFORDINE C], the IC50 in the data set on PC-3 is over 4 µg/mL; in the data set with LNCaP it was over 4 µg/mL; in the data set on A549 it was over 4 µg/mL; in data set [3] it was over 4 µg/mL; in the data set with H9 it was over 25 µg/mL; in the data set on HCT-8 it was over 4 µg/mL. The molecule also displayed an IC50 with A-431 of over 4 µg/mL. Moreover, the result in [1] was inactive.

On to `COC(=O)C[C@@H]1C(=O)CCC(C)C(=O)O[C@@H]2[C@@H]3[C@@H](OC(C)=O)[C@@]45O[C@@]3(C)COC(=O)c3cccnc3C(C)C(C)C(=O)O[C@@H]([C@H](OC(C)=O)[C@H](OC(C)=O)[C@@]4(COC1=O)[C@@H]2OC(C)=O)[C@]5(C)O` (some centres undefined) [TRIPTONINE A], for which the EC50 in data set [1] was determined as 2.5 µg/mL (≈ 2.64 µM). In data set [2], the selectivity ratio is over 39.4.

In the case of `COC(=O)C[C@@H]1C(=O)CC[C@H](C)C(=O)O[C@@H]2[C@@H]3[C@@H](OC(C)=O)[C@@]45O[C@@]3(C)COC(=O)c3cnccc3[C@@H](C)[C@@H](O)C(=O)O[C@@H]([C@H](OC(C)=O)[C@H](OC(C)=O)[C@@]4(COC1=O)[C@@H]2OC(C)=O)[C@]5(C)O` [TRIPTONINE B], the EC50 in [1] was under 0.1 µg/mL. For the same molecule, the selectivity ratio in data set [2] is over 1000.

Consider `CC(=O)OC[C@]12[C@H](OC(C)=O)[C@H](OC(C)=O)[C@@H]3[C@@H](OC(C)=O)[C@@]14O[C@@]3(C)COC(=O)c1cccnc1CCC(C)(O)C(=O)O[C@@H]([C@H](OC(=O)c1ccccc1)[C@@H]2OC(C)=O)[C@]4(C)O` (some centres undefined) [WILFORDINE], for which, in data set [1], the EC50 is under 0.1 µg/mL. The selectivity ratio in data set [2] was over 200.

Turning to `CC(=O)OC[C@]12[C@H](OC(C)=O)[C@H](OC(C)=O)[C@@H]3[C@@H](OC(C)=O)[C@@]14O[C@@]3(C)COC(=O)c1cccnc1CCC(C)(O)C(=O)O[C@@H]([C@H](OC(=O)c1ccco1)[C@@H]2OC(C)=O)[C@]4(C)O` (some centres undefined) [WILFORTRINE], the half-maximal effective concentration (EC50) in data set [1] was under 0.1 µg/mL. In addition, the selectivity ratio in data set [2] is over 1000.
